One block for each compound: values may come before it. *1 amine or outer side, *2 acyl side, *3 side chain or, on linkers, in order; H or OH if unused. Where a SMILES comes first, the peptide text is derived from it. Bridges are numbered along the chain shown (N, C = ends). [ ]: non-standard residue; d: D form. The star is where a group is joined. Staurosporine = CO[C@@H]1[C@H](N(C)*)C[C@H]2O[C@]1(C)n1c3ccccc3c3c4c(c5c6ccccc6n2c5c31)C(=O)NC4; Suc = O=C(CCC(=O)[*:2])[*:1]; Dap = NC[C@H](N)C(=O)O; βAla = NCCC(=O)O
Columns and labels:
[1] = Ratio of compound to staurosporine binding affinity to PKA in presence of DTT
[2] = molecular target: Atypical kinase COQ8A, mitochondrial (Homo sapiens) (UniProt Q8NI60); test: Binding affinity to human ADCK3 at 500 nM by cell-based competition binding assay relative to control in presence of DTT
Method in brief: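 Kinase binding profiling ran on a commercial (Ambit) competitive binding screen against a panel of 90 kinases. The screen used reducing conditions with 7.5 mM DTT. To withstand the DTT, the bivalent ligand was tested as its amide isostere, with the disulfide replaced. A staurosporine derivative carrying a 3 β-alanine linker was run as the reference compound.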

[3] = molecular target: T1, Serine/threonine-protein kinase Chk1 (Homo sapiens) (UniProt O14757); test: Binding affinity to human CHEK1 at 500 nM by cell-based competition binding assay relative to control in presence of DTT
T1 sequence (whole entry): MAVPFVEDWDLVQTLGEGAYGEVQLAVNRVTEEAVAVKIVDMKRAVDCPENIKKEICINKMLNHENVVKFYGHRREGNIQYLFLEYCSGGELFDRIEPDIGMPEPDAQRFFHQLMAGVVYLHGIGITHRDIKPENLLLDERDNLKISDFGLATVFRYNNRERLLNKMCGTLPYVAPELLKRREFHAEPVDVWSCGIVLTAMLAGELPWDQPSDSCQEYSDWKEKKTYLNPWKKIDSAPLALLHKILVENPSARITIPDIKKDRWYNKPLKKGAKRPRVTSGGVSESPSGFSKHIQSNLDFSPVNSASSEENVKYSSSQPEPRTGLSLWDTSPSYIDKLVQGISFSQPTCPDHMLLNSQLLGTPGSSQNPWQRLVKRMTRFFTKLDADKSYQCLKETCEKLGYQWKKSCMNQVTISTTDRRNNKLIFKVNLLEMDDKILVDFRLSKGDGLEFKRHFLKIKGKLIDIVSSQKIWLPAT
Method in brief: (§1)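 Commercial (Ambit) competitive kinase-binding panel of 90 kinases measured the binding profile. Run under reducing conditions of 7.5 mM DTT. Binding is expressed relative to control.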

[4] = molecular target: T2, Protein kinase C epsilon type (Homo sapiens) (UniProt Q02156); test: Binding affinity to human PRKCepsilon at 200 nM by cell-based competition binding assay relative to control in presence of DTT
T2 sequence (whole entry): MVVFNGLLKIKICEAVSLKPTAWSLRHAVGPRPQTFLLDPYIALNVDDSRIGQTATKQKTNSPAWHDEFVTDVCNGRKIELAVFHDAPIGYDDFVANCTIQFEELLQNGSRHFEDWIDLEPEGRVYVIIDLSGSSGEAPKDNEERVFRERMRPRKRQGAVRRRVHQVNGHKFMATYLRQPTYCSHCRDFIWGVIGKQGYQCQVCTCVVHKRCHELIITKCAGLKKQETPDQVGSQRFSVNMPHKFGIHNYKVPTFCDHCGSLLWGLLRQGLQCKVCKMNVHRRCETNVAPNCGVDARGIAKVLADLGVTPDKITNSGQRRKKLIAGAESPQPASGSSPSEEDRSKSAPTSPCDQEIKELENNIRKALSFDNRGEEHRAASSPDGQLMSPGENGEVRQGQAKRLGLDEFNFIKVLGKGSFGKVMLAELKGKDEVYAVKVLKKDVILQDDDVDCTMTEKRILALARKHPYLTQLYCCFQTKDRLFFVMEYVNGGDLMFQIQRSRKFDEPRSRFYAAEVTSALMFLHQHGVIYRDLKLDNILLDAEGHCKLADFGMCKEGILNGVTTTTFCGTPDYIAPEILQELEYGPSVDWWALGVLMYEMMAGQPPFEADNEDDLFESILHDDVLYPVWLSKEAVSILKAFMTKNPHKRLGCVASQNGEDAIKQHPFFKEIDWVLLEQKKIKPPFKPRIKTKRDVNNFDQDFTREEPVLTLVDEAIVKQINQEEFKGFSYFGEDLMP

[5] = molecular target: Receptor-type tyrosine-protein kinase FLT3 (Homo sapiens) (UniProt P36888); test: Binding affinity to human FLT3 at 200 nM by cell-based competition binding assay relative to control in presence of DTT; method in brief: as §1
[6] = molecular target: Platelet-derived growth factor receptor alpha (Homo sapiens) (UniProt P16234); test: Binding affinity to human PDGFRalpha at 200 nM by cell-based competition binding assay relative to control in presence of DTT
[7] = molecular target: Mitogen-activated protein kinase 3 (Homo sapiens) (UniProt P27361); test: Binding affinity to human ERK1 at 50 nM by cell-based competition binding assay relative to control in presence of DTT; method in brief: as §1
[8] = molecular target: Dual specificity mitogen-activated protein kinase kinase 1 (Homo sapiens) (UniProt Q02750); test: Binding affinity to human MEK1 at 50 nM by cell-based competition binding assay relative to control in presence of DTT
Method in brief: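 Kinase binding profile from a commercial panel of 90 kinases, run as a competitive binding assay. The panel was screened under reducing conditions of 7.5 mM DTT. Signal was compared with the untreated control.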

[9] = molecular target: Tyrosine-protein kinase JAK2 (Homo sapiens) (UniProt O60674); test: Binding affinity to human JAK2 kinase domain 2 at 50 nM by cell-based competition binding assay relative to control in presence of DTT
Method in brief: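 Competition binding screen (Ambit) across a panel of 90 kinases, scoring test ligand displacement of each kinase's binding relative to control. The screen ran under reducing conditions with 7.5 mM DTT.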

Atypical kinase COQ8A, mitochondrial (Homo sapiens), sequence (Q8NI60 163-647 limits assumed): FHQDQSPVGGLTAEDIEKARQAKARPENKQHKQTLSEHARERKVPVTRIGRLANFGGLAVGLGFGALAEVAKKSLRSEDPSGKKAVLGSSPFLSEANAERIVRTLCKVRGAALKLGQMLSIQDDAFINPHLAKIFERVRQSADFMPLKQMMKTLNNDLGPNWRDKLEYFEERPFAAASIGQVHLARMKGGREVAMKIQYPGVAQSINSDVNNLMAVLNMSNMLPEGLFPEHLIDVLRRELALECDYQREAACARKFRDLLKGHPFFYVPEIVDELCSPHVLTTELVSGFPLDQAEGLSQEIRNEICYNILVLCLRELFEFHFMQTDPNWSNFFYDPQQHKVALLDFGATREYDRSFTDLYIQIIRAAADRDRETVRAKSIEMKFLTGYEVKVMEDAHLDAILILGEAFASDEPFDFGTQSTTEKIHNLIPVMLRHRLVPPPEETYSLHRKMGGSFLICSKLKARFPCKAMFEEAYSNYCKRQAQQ
Mitogen-activated protein kinase 3 (Homo sapiens), sequence (P27361 whole entry): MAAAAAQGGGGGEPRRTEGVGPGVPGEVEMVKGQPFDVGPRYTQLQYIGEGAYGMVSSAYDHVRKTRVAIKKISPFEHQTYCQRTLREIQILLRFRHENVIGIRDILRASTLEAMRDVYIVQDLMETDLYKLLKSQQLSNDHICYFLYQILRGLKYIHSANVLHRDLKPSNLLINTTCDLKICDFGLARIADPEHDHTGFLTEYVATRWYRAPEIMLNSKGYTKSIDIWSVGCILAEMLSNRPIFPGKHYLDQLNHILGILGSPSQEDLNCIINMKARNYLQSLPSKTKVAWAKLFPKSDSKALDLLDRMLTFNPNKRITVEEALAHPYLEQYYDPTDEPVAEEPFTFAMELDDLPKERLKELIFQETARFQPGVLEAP
Tyrosine-protein kinase JAK2 (Homo sapiens), sequence (O60674 whole entry, the tested form may be a part): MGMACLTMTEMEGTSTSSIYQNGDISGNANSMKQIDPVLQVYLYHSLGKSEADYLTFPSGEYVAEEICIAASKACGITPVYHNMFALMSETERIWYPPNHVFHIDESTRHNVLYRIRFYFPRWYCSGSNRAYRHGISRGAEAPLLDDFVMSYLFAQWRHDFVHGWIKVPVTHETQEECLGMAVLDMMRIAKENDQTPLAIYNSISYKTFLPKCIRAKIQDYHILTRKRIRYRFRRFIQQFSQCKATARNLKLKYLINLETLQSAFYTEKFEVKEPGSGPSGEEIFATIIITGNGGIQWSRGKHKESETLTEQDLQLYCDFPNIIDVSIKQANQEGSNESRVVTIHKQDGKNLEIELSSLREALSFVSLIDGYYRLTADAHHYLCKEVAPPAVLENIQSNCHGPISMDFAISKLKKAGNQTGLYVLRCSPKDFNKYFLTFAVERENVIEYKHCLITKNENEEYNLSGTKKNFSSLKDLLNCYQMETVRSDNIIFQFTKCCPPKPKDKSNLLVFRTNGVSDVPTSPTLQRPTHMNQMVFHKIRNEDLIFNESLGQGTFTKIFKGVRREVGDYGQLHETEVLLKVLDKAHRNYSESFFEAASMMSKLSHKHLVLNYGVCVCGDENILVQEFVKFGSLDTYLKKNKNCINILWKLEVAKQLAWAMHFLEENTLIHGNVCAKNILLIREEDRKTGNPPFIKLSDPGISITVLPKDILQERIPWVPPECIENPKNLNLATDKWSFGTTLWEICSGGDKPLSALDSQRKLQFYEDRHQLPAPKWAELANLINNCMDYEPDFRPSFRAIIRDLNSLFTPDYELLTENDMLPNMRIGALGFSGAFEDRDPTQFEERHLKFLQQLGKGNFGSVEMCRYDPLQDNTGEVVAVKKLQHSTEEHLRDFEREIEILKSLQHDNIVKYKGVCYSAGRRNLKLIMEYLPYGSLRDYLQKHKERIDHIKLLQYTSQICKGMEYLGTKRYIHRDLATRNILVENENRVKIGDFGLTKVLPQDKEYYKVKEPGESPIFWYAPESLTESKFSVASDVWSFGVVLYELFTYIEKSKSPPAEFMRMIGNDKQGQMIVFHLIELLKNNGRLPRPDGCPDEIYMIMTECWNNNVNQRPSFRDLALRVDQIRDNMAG
Dual specificity mitogen-activated protein kinase kinase 1 (Homo sapiens), sequence (Q02750 whole entry): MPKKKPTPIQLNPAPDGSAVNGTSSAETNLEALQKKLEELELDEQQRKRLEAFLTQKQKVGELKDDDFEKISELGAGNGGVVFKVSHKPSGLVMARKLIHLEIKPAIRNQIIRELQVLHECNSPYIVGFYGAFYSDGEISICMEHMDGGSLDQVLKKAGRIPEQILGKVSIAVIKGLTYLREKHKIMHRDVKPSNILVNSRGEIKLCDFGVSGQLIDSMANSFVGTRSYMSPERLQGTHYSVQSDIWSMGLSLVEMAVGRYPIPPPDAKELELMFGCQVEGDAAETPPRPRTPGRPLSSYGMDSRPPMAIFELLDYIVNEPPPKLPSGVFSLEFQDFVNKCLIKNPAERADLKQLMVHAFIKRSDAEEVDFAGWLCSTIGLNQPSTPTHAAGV
Receptor-type tyrosine-protein kinase FLT3 (Homo sapiens), sequence (P36888 whole entry): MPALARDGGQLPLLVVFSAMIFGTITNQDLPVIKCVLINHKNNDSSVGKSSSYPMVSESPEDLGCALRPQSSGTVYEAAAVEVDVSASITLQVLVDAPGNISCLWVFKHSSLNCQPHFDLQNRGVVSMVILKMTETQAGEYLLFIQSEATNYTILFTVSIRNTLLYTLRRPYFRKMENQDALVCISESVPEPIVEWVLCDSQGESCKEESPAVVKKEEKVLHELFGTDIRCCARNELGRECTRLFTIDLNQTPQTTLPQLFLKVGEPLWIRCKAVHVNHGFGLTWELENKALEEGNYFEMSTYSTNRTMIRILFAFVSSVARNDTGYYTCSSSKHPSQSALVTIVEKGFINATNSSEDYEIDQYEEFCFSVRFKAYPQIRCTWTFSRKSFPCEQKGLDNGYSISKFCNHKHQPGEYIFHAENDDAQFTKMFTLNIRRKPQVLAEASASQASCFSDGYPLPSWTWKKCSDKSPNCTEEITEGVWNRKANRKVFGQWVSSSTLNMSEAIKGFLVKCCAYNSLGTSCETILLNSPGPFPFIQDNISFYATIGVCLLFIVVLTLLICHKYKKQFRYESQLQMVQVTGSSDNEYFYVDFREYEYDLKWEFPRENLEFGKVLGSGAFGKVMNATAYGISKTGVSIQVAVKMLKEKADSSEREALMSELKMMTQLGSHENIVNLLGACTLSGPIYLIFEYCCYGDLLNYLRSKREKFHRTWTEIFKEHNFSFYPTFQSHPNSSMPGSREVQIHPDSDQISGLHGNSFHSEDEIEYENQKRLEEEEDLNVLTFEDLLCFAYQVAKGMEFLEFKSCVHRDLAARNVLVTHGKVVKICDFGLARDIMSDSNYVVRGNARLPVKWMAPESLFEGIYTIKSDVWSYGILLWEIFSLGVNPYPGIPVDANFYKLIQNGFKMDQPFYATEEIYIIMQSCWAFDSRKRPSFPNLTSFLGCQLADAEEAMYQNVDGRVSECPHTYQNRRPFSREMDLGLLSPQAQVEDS
Platelet-derived growth factor receptor alpha (Homo sapiens), sequence (P16234 whole entry): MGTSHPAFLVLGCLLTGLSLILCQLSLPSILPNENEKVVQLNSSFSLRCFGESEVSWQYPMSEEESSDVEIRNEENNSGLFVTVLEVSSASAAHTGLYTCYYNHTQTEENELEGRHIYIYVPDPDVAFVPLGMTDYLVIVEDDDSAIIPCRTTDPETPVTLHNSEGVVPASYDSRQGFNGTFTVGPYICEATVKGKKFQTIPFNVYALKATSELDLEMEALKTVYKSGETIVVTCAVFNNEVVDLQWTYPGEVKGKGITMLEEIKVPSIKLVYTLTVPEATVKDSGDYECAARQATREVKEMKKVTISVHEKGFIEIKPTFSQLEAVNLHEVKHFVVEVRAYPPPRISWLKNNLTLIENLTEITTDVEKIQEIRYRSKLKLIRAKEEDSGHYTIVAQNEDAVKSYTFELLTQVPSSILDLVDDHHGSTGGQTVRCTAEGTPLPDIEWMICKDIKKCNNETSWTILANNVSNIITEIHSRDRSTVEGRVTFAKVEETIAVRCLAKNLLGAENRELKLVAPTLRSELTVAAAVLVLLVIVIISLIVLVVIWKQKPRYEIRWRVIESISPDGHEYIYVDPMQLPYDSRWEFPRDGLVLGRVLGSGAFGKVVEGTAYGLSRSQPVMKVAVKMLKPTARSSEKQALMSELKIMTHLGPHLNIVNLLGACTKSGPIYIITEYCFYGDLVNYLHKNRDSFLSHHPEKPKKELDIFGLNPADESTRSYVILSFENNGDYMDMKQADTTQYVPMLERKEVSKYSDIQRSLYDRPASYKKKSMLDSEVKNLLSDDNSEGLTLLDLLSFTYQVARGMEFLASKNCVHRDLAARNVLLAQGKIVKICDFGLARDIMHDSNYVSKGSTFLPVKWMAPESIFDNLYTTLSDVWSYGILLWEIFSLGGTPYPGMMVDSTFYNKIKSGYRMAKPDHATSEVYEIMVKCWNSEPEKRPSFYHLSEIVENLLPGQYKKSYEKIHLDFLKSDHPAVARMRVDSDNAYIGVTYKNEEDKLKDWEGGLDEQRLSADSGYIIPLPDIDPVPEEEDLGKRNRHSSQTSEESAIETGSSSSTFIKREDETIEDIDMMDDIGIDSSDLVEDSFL

- Selectivity ratio [1]: 14
- Activity [2]: 91%
- Activity [3]: 54%
Compound: CO[C@@H]1[C@H](N(C)C(=O)CCC(=O)NCCC(=O)NCCC(=O)NCCC(N)=O)C[C@H]2O[C@]1(C)n1c3ccccc3c3c4c(c5c6ccccc6n2c5c31)C(=O)NC4

- Activity [4]: 0%
- Activity [5]: 1%
- Activity [6]: 41%
Compound: CO[C@@H]1[C@H](N(C)C(=O)CCC(=O)NCCC(=O)NCCC(=O)NCCC(=O)NCCC(=O)NCCC(=O)NCCC(=O)NCCC(=O)N[C@H]2CSSC[C@@H](C(=O)NCC(N)=O)NC(=O)CNC(=O)[C@H](Cc3ccccc3)NC(=O)[C@H](C(C)C)NC(=O)[C@H](CCCNC(=N)N)NC(=O)[C@H](Cc3ccccc3)NC(=O)[C@H](C(C)C)NC2=O)C[C@H]2O[C@]1(C)n1c3ccccc3c3c4c(c5c6ccccc6n2c5c31)C(=O)NC4 ({Staurosporine-Suc-βAla-βAla-βAla-βAla-βAla-βAla-βAla}-CVFRVFGCG-NH2; disulfide 1-8)

- Activity [7]: 100%
- Activity [8]: 95%
- Activity [9]: 42%
Compound: CO[C@@H]1[C@H](N(C)C(=O)CCC(=O)NCCC(=O)NCCC(=O)NCCC(=O)NCCC(=O)NCCC(=O)NCCC(=O)NCCC(=O)N[C@H]2CNC(=O)C[C@@H](C(N)=O)NC(=O)CNC(=O)[C@H](Cc3ccccc3)NC(=O)[C@H](C(C)C)NC(=O)[C@H](CCCNC(=N)N)NC(=O)[C@H](Cc3ccccc3)NC(=O)[C@H](C(C)C)NC2=O)C[C@H]2O[C@]1(C)n1c3ccccc3c3c4c(c5c6ccccc6n2c5c31)C(=O)NC4 ({Staurosporine-Suc-βAla-βAla-βAla-βAla-βAla-βAla-βAla}-[Dap]VFRVFGD-NH2; lactam 1-8)
